In ChEMBL document CHEMBL5523688, “Selective targeting of human TET1 by cyclic peptide inhibitors: Insights from biochemical profiling” (Bioorg Med Chem, 2024):

Experiments:
[1] = biological target: T1, Methylcytosine dioxygenase TET2 (Homo sapiens, UniProt Q6N021); experiment: (§1) Inhibition of N-terminal His-tagged recombinant human TET2 catalytic domain LCIdel mutant (D1129 to G1936 residues with Y1481 to N1843 replaced by 3 x GGGGS linker) expressed in Escherichia coli BL21 (DE3) using 5-methylcytosine as substrate preincubated for 10 mins followed by substrate and DNA-cofactor addition measured after 10 mins by Alphascreen assay
[2] = biological target: T2, Methylcytosine dioxygenase TET3 (Homo sapiens, UniProt O43151); experiment: (§2) Inhibition of recombinant human TET3 catalytic domain (E824 to I1795 residues) expressed in baculovirus infected Sf9 cells using 5-methylcytosine as substrate preincubated for 10 mins followed by substrate and DNA-cofactor addition measured after 10 mins by Alphascreen assay; details: read-out: pIC50 (converted)
T2 sequence (O43151 whole entry, the tested form may be a part): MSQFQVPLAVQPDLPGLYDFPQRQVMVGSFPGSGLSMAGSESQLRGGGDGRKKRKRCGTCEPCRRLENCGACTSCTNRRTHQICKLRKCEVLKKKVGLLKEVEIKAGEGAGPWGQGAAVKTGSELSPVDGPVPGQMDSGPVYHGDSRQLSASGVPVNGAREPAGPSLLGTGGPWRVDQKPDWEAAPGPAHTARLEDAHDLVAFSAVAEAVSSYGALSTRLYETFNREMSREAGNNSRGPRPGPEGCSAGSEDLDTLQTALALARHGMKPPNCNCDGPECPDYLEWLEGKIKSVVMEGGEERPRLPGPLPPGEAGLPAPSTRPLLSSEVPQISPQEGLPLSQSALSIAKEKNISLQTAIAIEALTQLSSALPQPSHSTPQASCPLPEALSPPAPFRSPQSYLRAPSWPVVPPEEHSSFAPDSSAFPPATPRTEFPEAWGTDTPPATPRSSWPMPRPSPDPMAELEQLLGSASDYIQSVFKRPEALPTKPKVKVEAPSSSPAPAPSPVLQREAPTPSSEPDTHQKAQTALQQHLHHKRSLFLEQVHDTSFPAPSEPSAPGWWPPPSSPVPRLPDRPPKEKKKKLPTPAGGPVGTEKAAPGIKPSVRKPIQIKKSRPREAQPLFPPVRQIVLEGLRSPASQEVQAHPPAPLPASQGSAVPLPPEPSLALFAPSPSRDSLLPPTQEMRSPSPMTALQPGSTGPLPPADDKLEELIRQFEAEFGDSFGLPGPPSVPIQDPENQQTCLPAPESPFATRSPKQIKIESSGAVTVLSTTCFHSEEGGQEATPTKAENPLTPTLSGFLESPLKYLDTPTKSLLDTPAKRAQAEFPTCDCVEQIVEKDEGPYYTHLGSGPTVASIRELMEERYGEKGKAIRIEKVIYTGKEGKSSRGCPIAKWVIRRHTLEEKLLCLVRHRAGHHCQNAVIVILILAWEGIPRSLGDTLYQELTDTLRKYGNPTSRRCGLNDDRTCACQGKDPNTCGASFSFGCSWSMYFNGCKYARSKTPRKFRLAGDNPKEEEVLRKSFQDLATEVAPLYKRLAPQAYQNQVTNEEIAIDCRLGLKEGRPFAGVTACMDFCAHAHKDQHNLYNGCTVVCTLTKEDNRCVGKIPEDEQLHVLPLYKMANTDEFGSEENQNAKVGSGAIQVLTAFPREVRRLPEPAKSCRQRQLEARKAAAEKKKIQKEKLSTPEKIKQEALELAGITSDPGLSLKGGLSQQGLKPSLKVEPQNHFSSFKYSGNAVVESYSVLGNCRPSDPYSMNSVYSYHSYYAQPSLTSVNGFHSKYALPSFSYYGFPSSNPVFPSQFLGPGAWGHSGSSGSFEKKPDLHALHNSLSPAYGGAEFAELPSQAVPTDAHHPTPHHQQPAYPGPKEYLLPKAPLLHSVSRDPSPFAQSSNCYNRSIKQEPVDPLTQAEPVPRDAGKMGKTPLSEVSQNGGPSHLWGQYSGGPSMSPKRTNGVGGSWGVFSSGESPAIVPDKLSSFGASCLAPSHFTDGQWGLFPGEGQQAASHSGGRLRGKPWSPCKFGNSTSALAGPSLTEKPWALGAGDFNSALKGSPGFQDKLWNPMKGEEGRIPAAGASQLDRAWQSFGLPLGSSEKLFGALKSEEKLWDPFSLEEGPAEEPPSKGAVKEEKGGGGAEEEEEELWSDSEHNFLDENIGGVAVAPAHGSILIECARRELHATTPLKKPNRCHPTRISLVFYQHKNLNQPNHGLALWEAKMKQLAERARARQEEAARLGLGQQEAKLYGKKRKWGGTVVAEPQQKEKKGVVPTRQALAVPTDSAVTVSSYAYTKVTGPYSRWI

[3] = biological target: T3, Methylcytosine dioxygenase TET1 (Homo sapiens, UniProt Q8NFU7); experiment: (§3) Inhibition of N-terminal 3xFlag-tagged recombinant human TET1 catalytic domain (E1418 to V2136 residues) expressed in baculovirus infected Sf9 cells using 5-methylcytosine as substrate assessed as change in pIC50 preincubated for 10 mins followed by substrate and DNA-cofactor addition measured after 30 mins by Alphascreen assay; details: time 40.0 min
Outline: (§4)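 TET1 catalytic domain (E1418–V2136, Sf9 baculovirus) at 2 nM was preincubated 10 min with inhibitor (1% DMSO) in HEPES 50 mM pH 7.3, 150 mM NaCl, 0.1% BSA, 0.01% Tween-20. Reaction was started with ascorbate 200 µM, Fe(II) 20 µM, 2OG 20 µM and 5mC ssDNA 10 nM, run 30 min, then EDTA-quenched. Anti-5hmC antibody with AlphaScreen beads, 45–60 min, luminescence read. Three independent replicates.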

[4] = test system: Methylcytosine dioxygenase TET2 (Homo sapiens), Q6N021 [UNDEFINED MUTATION]; details: time 20.0 min
[5] = biological target: T3, Methylcytosine dioxygenase TET1; experiment: as §3, with “substrate” for “substrate assessed as change in pIC50”; details: read-out: pIC50 (converted); outline: as §4
[6] = biological target: T2, Methylcytosine dioxygenase TET3; experiment: as §2, with “as substrate assessed as change in pIC50 preincubated for” for “as substrate preincubated for”; details: time 20.0 min
[7] = biological target: T1, Methylcytosine dioxygenase TET2; experiment: as §1, with “after 12” for “after 10”, “by SPE-MS analysis” for “by Alphascreen assay”
[8] = biological target: Methylcytosine dioxygenase TET1 (Mus musculus, UniProt Q3URK3); experiment: Inhibition of recombinant mouse TET1 catalytic domain (E1367 to V2039 residues) expressed in baculovirus expression system using 5-methylcytosine as substrate preincubated for 10 mins followed by substrate and DNA-cofactor addition measured after 9 mins by Alphascreen assay
Outline: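 Murine Tet1 catalytic domain (E1367–V2039, High Five baculovirus) at 2 nM was preincubated 10 min with inhibitor (1% DMSO) in HEPES 50 mM pH 7.3, NaCl 150 mM, BSA 0.1%, Tween-20 0.01%. Ascorbate 200 µM, Fe(II) 20 µM, 2OG 20 µM and 5mC ssDNA 10 nM were added; reaction ran 9 min, then EDTA-quenched. AlphaScreen anti-5hmC detection by luminescence.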

CC[C@H](C)[C@@H]1NC(=O)[C@H](CC(C)C)NC(=O)[C@@H](Cc2ccc(O)cc2)NC(=O)CSC[C@@H](C(N)=O)NC(=O)[C@H](CO)NC(=O)[C@H](Cc2c[nH]cn2)NC(=O)[C@H](CCC(=O)O)NC(=O)[C@H](Cc2c[nH]c3ccccc23)NC(=O)[C@H](Cc2c[nH]c3ccccc23)NC(=O)[C@H](C)NC(=O)[C@H](Cc2ccc(O)cc2)NC(=O)[C@H](Cc2ccc(O)cc2)NC(=O)[C@H](C)NC(=O)[C@H](Cc2ccc(O)cc2)NC1=O
pIC50 [1]: 4.65 | IC50 [2]: 5.25 µM | deltapIC50 [3]: -0.94 | deltapIC50 [4]: -0.05 | IC50 [5]: 2.88 µM | deltapIC50 [6]: 0

CC[C@H](C)[C@@H]1NC(=O)[C@H](CC(C)C)NC(=O)[C@@H](Cc2ccc(O)cc2)NC(=O)CSC[C@@H](C(N)=O)NC(=O)[C@H](CO)NC(=O)[C@H](Cc2c[nH]cn2)NC(=O)[C@H](CCC(=O)O)NC(=O)[C@H](Cc2c[nH]c3ccccc23)NC(=O)[C@H](Cc2c[nH]c3ccccc23)NC(=O)[C@H]([C@@H](C)O)NC(=O)[C@H](C)NC(=O)[C@H](Cc2ccc(O)cc2)NC(=O)[C@H](C)NC(=O)[C@H](Cc2ccc(O)cc2)NC1=O
pIC50 [1]: 4.3 | IC50 [2]: 15.5 µM | deltapIC50 [3]: -1.46 | deltapIC50 [4]: -0.4 | IC50 [5]: 9.55 µM | deltapIC50 [6]: -0.46

CC[C@H](C)[C@@H]1NC(=O)[C@H](CC(C)C)NC(=O)[C@@H](Cc2ccc(O)cc2)NC(=O)CSC[C@@H](C(N)=O)NC(=O)[C@H](CO)NC(=O)[C@H](Cc2c[nH]cn2)NC(=O)[C@H](CCC(=O)O)NC(=O)[C@H](Cc2c[nH]c3ccccc23)NC(=O)[C@H](C)NC(=O)[C@H]([C@@H](C)O)NC(=O)[C@H](Cc2ccc(O)cc2)NC(=O)[C@H](Cc2ccc(O)cc2)NC(=O)[C@H](C)NC(=O)[C@H](Cc2ccc(O)cc2)NC1=O
pIC50 [1]: 4.34 | IC50 [2]: 20.4 µM | deltapIC50 [3]: -1.32 | deltapIC50 [4]: -0.36 | IC50 [5]: 6.92 µM | deltapIC50 [6]: -0.59

CC[C@H](C)[C@@H]1NC(=O)[C@H](CC(C)C)NC(=O)[C@@H](Cc2ccc(O)cc2)NC(=O)CSC[C@@H](C(N)=O)NC(=O)[C@H](CO)NC(=O)[C@H](Cc2c[nH]cn2)NC(=O)[C@H](CCC(=O)O)NC(=O)[C@H](Cc2c[nH]c3ccccc23)NC(=O)[C@H](Cc2c[nH]c3ccccc23)NC(=O)[C@H]([C@@H](C)O)NC(=O)[C@H](Cc2ccc(O)cc2)NC(=O)[C@H](Cc2ccc(O)cc2)NC(=O)[C@H](C)NC(=O)[C@H](C)NC1=O
pIC50 [1]: 4.22 | IC50 [2]: 15.8 µM | deltapIC50 [3]: -1.51 | deltapIC50 [4]: -0.48 | IC50 [5]: 10.7 µM | deltapIC50 [6]: -0.47

CC[C@H](C)[C@@H]1NC(=O)[C@H](CC(C)C)NC(=O)[C@@H](Cc2ccc(O)cc2)NC(=O)CSC[C@@H](C(N)=O)NC(=O)[C@H](CO)NC(=O)[C@H](Cc2c[nH]cn2)NC(=O)[C@H](CCC(=O)O)NC(=O)[C@H](C)NC(=O)[C@H](Cc2c[nH]c3ccccc23)NC(=O)[C@H]([C@@H](C)O)NC(=O)[C@H](Cc2ccc(O)cc2)NC(=O)[C@H](Cc2ccc(O)cc2)NC(=O)[C@H](C)NC(=O)[C@H](Cc2ccc(O)cc2)NC1=O
pIC50 [1]: < 4 | IC50 [2]: 15.1 µM | deltapIC50 [3]: -1.63 | deltapIC50 [4]: < -0.7 | IC50 [5]: 13.8 µM | deltapIC50 [6]: -0.46

CC[C@H](C)[C@@H]1NC(=O)[C@H](CC(C)C)NC(=O)[C@@H](Cc2ccc(O)cc2)NC(=O)CSC[C@@H](C(N)=O)NC(=O)[C@H](CO)NC(=O)[C@H](Cc2c[nH]cn2)NC(=O)[C@H](C)NC(=O)[C@H](Cc2c[nH]c3ccccc23)NC(=O)[C@H](Cc2c[nH]c3ccccc23)NC(=O)[C@H]([C@@H](C)O)NC(=O)[C@H](Cc2ccc(O)cc2)NC(=O)[C@H](Cc2ccc(O)cc2)NC(=O)[C@H](C)NC(=O)[C@H](Cc2ccc(O)cc2)NC1=O
pIC50 [1]: 4.14 | IC50 [2]: > 100 µM | deltapIC50 [3]: -0.72 | deltapIC50 [4]: -0.55 | IC50 [5]: 1.74 µM | deltapIC50 [6]: < -1.28

CC[C@H](C)[C@@H]1NC(=O)[C@H](CC(C)C)NC(=O)[C@@H](Cc2ccc(O)cc2)NC(=O)CSC[C@@H](C(N)=O)NC(=O)[C@H](C)NC(=O)[C@H](Cc2c[nH]cn2)NC(=O)[C@H](CCC(=O)O)NC(=O)[C@H](Cc2c[nH]c3ccccc23)NC(=O)[C@H](Cc2c[nH]c3ccccc23)NC(=O)[C@H]([C@@H](C)O)NC(=O)[C@H](Cc2ccc(O)cc2)NC(=O)[C@H](Cc2ccc(O)cc2)NC(=O)[C@H](C)NC(=O)[C@H](Cc2ccc(O)cc2)NC1=O
pIC50 [1]: 4.68 | IC50 [2]: 6.31 µM | deltapIC50 [3]: -0.1 | deltapIC50 [4]: -0.02 | IC50 [5]: 0.417 µM | deltapIC50 [6]: -0.08

CC[C@H](C)[C@@H]1NC(=O)[C@H](CC(C)C)NC(=O)[C@@H](Cc2ccc(O)cc2)NC(=O)CSC[C@@H](C(N)=O)NC(=O)[C@H](CO)NC(=O)[C@H](C)NC(=O)[C@H](CCC(=O)O)NC(=O)[C@H](Cc2c[nH]c3ccccc23)NC(=O)[C@H](Cc2c[nH]c3ccccc23)NC(=O)[C@H]([C@@H](C)O)NC(=O)[C@H](Cc2ccc(O)cc2)NC(=O)[C@H](Cc2ccc(O)cc2)NC(=O)[C@H](C)NC(=O)[C@H](Cc2ccc(O)cc2)NC1=O
pIC50 [1]: 4.93 | IC50 [2]: 3.09 µM | deltapIC50 [3]: 0.23 | deltapIC50 [4]: 0.23 | IC50 [5]: 0.195 µM | deltapIC50 [6]: 0.24

CC[C@H](C)[C@@H]1NC(=O)[C@H](CC(C)C)NC(=O)[C@@H](Cc2ccc(O)cc2)NC(=O)CSC[C@@H](C(N)=O)NC(=O)[C@H](CO)NC(=O)[C@H](Cc2c[nH]cn2)NC(=O)[C@H](CCC(=O)O)NC(=O)[C@H](Cc2c[nH]c3ccccc23)NC(=O)[C@H](Cc2c[nH]c3ccccc23)NC(=O)[C@H]([C@@H](C)O)NC(=O)[C@H](Cc2ccc(O)cc2)NC(=O)[C@H](C)NC(=O)[C@H](C)NC(=O)[C@H](Cc2ccc(O)cc2)NC1=O
pIC50 [1]: 4.63 | IC50 [2]: 16.2 µM | deltapIC50 [3]: -0.52 | deltapIC50 [4]: -0.07 | IC50 [5]: 1.1 µM | deltapIC50 [6]: -0.48

CC[C@H](C)[C@@H]1NC(=O)[C@H]([C@@H](C)CC)NC(=O)[C@@H](Cc2c[nH]c3ccccc23)NC(=O)CSC[C@@H](C(N)=O)NC(=O)[C@H](CCCNC(=N)N)NC(=O)[C@H](Cc2c[nH]c3ccccc23)NC(=O)[C@H](Cc2c[nH]c3ccccc23)NC(=O)[C@H]([C@@H](C)O)NC(=O)[C@H](Cc2ccc(O)cc2)NC(=O)[C@H](CC(N)=O)NC(=O)[C@H](Cc2c[nH]cn2)NC(=O)[C@H](Cc2ccc(O)cc2)NC1=O
pIC50 [1]: 6.08 | IC50 [2]: 0.631 µM | deltapIC50 [4]: -0.54 | pIC50 [7]: 5.54 | IC50 [5]: 0.363 µM | IC50 [8]: 0.933 µM

CC(C)[C@@H]1NC(=O)[C@@H]2CCCN2C(=O)[C@H](C)NC(=O)[C@@H](Cc2ccc(O)cc2)NC(=O)CSC[C@@H](C(N)=O)NC(=O)[C@H](Cc2c[nH]c3ccccc23)NC(=O)[C@H](Cc2c[nH]c3ccccc23)NC(=O)[C@H]([C@@H](C)O)NC(=O)[C@H](Cc2ccc(O)cc2)NC(=O)[C@H](CC(N)=O)NC(=O)[C@H](Cc2c[nH]c3ccccc23)NC(=O)[C@H](Cc2ccc(O)cc2)NC1=O
pIC50 [1]: 4.17 | IC50 [2]: 46.8 µM | deltapIC50 [4]: 1.49 | pIC50 [7]: 5.66 | IC50 [5]: 1.86 µM | IC50 [8]: 55 µM
